What all share (format): functional
The subject of experiment [1] is Bacillus thuringiensis. The experiment in a line: Antibacterial activity against Bacillus thuringiensis ATCC 6051 at 1 mg/ml after 24 hrs by agar-diffusion method. As to conditions: ATCC 6051, 24 h, read-out: IZ. In a few lines:
(§1)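 Agar disk diffusion on nutrient agar seeded with about 10⁶ CFU/mL of the test bacterium. Filter-paper disks were impregnated with compound in DMF at 1 mg/mL, two disks per plate, in triplicate. DMF alone served as control. Plates were incubated at 37 °C for 24 h, and the mean inhibition-zone diameter was recorded in mm.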
In general terms: Agar diffusion results depend on both activity and mobility in agar.

Experiment [2] concerns Escherichia coli. The experiment in a line: Antibacterial activity against Escherichia coli ATCC 14169 at 1 mg/ml after 24 hrs by agar-diffusion method. The following applies: ATCC 14169, 24 h, read-out: IZ. In a few lines:
as §1

Experiment [3] relates to Bacillus thuringiensis. The experiment in a line: Antibacterial activity against Bacillus thuringiensis ATCC 6051 after 24 hrs by serial dilution method. As to conditions: ATCC 6051, 24 h. In a few lines:
(§2)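 Broth microdilution in Mueller–Hinton broth, run only for compounds giving zones >14 mm in the disk test. DMF stocks were diluted twofold from 500 to 3.125, and about 10⁶ CFU/mL bacteria were added per well. Sealed plates were kept at 37 °C for 24 h in a humid chamber. MIC was taken as the lowest concentration without visible turbidity.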

In experiment [4] the test system is Pseudomonas aeruginosa. The experiment in a line: Antibacterial activity against Pseudomonas aeruginosa ATCC 27853 after 24 hrs by serial dilution method. The following applies: ATCC 27853, 24 h. In a few lines:
as §2

The test system of experiment [5] is Botrytis fabae. The experiment in a line: Antifungal activity against Botrytis fabae ATCC 14862 after 48 hrs by serial dilution method. The following applies: ATCC 14862, 48 h. In a few lines: (§3)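 MICs were measured by microdilution in Sabouraud liquid medium, for compounds with disk zones >14 mm. DMF stocks were serially diluted twofold across 500–3.125. Sealed plates were incubated at 37 °C for 48 h in a humid chamber. The lowest concentration with no visible turbidity was recorded as the MIC.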

Experiment [6] concerns Bacillus subtilis. The experiment in a line: Antibacterial activity against Bacillus subtilis ATCC 6633 after 24 hrs by serial dilution method relative to chloramphenicol.
Experiment [7] has as its system Pseudomonas aeruginosa. The experiment in a line: Antibacterial activity against Pseudomonas aeruginosa ATCC 27853 at 1 mg/ml after 24 hrs by agar-diffusion method. The following applies: ATCC 27853, 24 h, read-out: IZ. In short, it runs like this:
as §1

Experiment [8] relates to Botrytis fabae. The experiment in a line: Antifungal activity against Botrytis fabae ATCC 14862 at 1 mg/ml after 48 hrs by agar-diffusion method. As to conditions: ATCC 14862, 48 h, read-out: IZ. In short, it runs like this:
(§4)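 Fungi were seeded at 10⁴ CFU/mL onto nutrient agar plates. Filter-paper disks carried compound dissolved in DMF at 1 mg/mL, two disks per plate, in triplicate, with a DMF-only control. After 48 h incubation at 37 °C, the average diameter of the growth-inhibition zone was read in mm.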

The subject of experiment [9] is Fusarium oxysporum. The experiment in a line: Antifungal activity against Fusarium oxysporum ATCC 16417 after 48 hrs by serial dilution method. The following applies: ATCC 16417, 48 h. In a few lines: as §3
The test system of experiment [10] is Bacillus subtilis. The experiment in a line: Antibacterial activity against Bacillus subtilis ATCC 6633 after 24 hrs by serial dilution method. The following applies: ATCC 6633, 24 h. In short, it runs like this: as §2
Experiment [11] relates to Bacillus subtilis. The experiment in a line: Antibacterial activity against Bacillus subtilis ATCC 6633 at 1 mg/ml after 24 hrs by agar-diffusion method. The following applies: ATCC 6633, 24 h, read-out: IZ. In a few lines:
as §1

Experiment [12] relates to Fusarium oxysporum. The experiment in a line: Antifungal activity against Fusarium oxysporum ATCC 16417 at 1 mg/ml after 48 hrs by agar-diffusion method. The following applies: ATCC 16417, 48 h, read-out: IZ. In short, it runs like this: as §4
The test system of experiment [13] is Escherichia coli. The experiment in a line: Antibacterial activity against Escherichia coli ATCC 14169 after 24 hrs by serial dilution method. The following applies: ATCC 14169, 24 h. In a few lines: as §2
Experiment [14] has as its system Bacillus subtilis. The experiment in a line: Antibacterial activity against Bacillus subtilis ATCC 6633 after 24 hrs by serial dilution method relative to cephalothin.

Values after ≈ are worked out from the molar mass of the structure shown.

On to `Cc1nn(-c2ccccc2)c2c1/C(=N/c1cnccn1)CO2`, for which the zone of inhibition at 1000 µg/mL came to 15 mm in the experiment with Bacillus thuringiensis [1]; 20 mm in the experiment with Escherichia coli [2]; 16 mm in the experiment with Pseudomonas aeruginosa [7]; 16 mm in the experiment on Botrytis fabae [8]; 32 mm in the experiment on Bacillus subtilis [11]; 31 mm in the experiment with Fusarium oxysporum [12]. The MIC (commonly the least concentration at which growth counts as inhibited) with Bacillus thuringiensis [3] was found to be 100 µg/mL (≈ 343 µM); with Pseudomonas aeruginosa [4], 100 µg/mL (≈ 343 µM); against Botrytis fabae [5], 100 µg/mL (≈ 343 µM); against Fusarium oxysporum [9], 12.5 µg/mL (≈ 42.9 µM); in the experiment on Bacillus subtilis [10], 12.5 µg/mL (≈ 42.9 µM); against Escherichia coli [13], 50 µg/mL (≈ 172 µM). In addition, the Activity in the experiment with Bacillus subtilis [6] is reported as 25%; in the experiment with Bacillus subtilis [14] it was 50%.
Turning to `Cc1[nH]n(-c2ccccc2)c(=O)c1-c1cc2c(=O)oc3ccccc3c2o1`, the zone of inhibition at 1000 µg/mL with Bacillus thuringiensis [1] amounted to 15 mm; with Escherichia coli [2], 15 mm; in the experiment with Pseudomonas aeruginosa [7] it was 38 mm; in the experiment with Botrytis fabae [8] it was 37 mm; with Bacillus subtilis [11], 33 mm; in the experiment with Fusarium oxysporum [12], 37 mm. The MIC against Bacillus thuringiensis [3] was determined as 100 µg/mL (≈ 279 µM); with Pseudomonas aeruginosa [4], 6.25 µg/mL (≈ 17.4 µM); against Botrytis fabae [5], 6.25 µg/mL (≈ 17.4 µM); against Fusarium oxysporum [9] it was 6.25 µg/mL (≈ 17.4 µM); against Bacillus subtilis [10], 12.5 µg/mL (≈ 34.9 µM); against Escherichia coli [13], 6.25 µg/mL (≈ 17.4 µM). In addition, the Activity in the experiment on Bacillus subtilis [6] is reported as 25%; with Bacillus subtilis [14] it was 50%.

Source of the values: ChEMBL document CHEMBL1781920, “Synthesis and antimicrobial activity of some new 4-hetarylpyrazole and furo[2,3-c]pyrazole derivatives” (2011).
